1 molecule from ChEMBL document CHEMBL2331121, “Design, synthesis, and pharmacological characterization of N- and O-substituted 5,6,7,8-tetrahydro-4H-isoxazolo[4,5-d]azepin-3-ol analogues: novel 5-HT(2A)/5-HT(2C) receptor agonists with pro-cognitive properties” (J Med Chem, 2013) can be followed below.

By Emax is commonly meant the greatest response seen or fitted, relative to the assay's reference. For orientation: Ki means the dissociation constant of the complex between target and ligand, obtained from inhibition or displacement. One may read the EC50 as the concentration needed to bring the measured effect to its halfway point.

For one experiment, the species on record is Homo sapiens. Nature of the experiment: Selectivity ratio of EC50 for human 5HT2C receptor to EC50 for M1 muscarinic receptor (unknown origin) by FLIPR assay.
Experiment [1] deals with T1, 5-hydroxytryptamine receptor 2C (Homo sapiens) (UniProt P28335).
T1 sequence (whole entry): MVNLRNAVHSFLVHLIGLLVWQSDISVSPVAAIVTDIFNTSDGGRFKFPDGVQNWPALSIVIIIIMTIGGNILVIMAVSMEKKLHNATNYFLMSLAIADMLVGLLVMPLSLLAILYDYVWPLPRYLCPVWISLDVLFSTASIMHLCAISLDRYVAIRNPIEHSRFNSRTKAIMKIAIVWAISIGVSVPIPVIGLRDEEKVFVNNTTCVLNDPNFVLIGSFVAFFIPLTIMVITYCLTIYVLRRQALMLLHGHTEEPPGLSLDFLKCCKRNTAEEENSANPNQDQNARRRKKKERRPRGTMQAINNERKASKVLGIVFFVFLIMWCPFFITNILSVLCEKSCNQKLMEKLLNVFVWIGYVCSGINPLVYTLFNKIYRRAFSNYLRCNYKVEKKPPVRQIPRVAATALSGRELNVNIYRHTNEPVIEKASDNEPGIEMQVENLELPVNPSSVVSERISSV
Nature of the experiment: Ratio of EC50 for human 5HT2C receptor by calcium fiux-based fluorescence assay to […] accumulation-based TR-FRET assay. It counts as functional. (TR-FRET usually uses a lanthanide donor and a delayed reading to cut background.)

Experiment [2] deals with T2, 5-hydroxytryptamine receptor 2A (Homo sapiens, UniProt P28223). Nature of the experiment: Ratio of EC50 for human 5HT2A receptor by calcium fiux-based fluorescence assay to EC50 for 5HT2A by IP1 accumulation-based TR-FRET assay. It counts as functional.
For experiment [3], the target named is T2, 5-hydroxytryptamine receptor 2A. The experiment can be described thus: Agonist activity at human 5HT2A receptor expressed in HEK293 cells assessed as accumulation of IP1 incubated for 1 hr at 37 degC followed by 15 mins at RT by TR-FRET assay relative to 5HT. The experiment is classed as functional, cell-based. In outline:
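Polyclonal HEK293 lines stably expressing human 5-HT2A (variant 1) or 5-HT2C (INI isoform), detached and suspended at 1 × 10⁷ cells/mL in HBSS with 20 mM HEPES, 1 mM CaCl₂, 1 mM MgCl₂, pH 7.4. Ligands in buffer with 40 mM LiCl. Incubated 1 h at 37 °C, then 15 min RT. IP1 read by HTRF 665/615 ratio. Triplicate, at least four times.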

The target of experiment [4] is T1, 5-hydroxytryptamine receptor 2C (Homo sapiens). The experiment can be described thus: Agonist activity at human 5HT2C receptor expressed in HEK293 cells assessed as induction of intracellular calcium release by fluorescence assay relative to 5HT. The experiment is classed as functional, cell-based. A digest of the protocol:
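Stable polyclonal 5-HT2A or 5-HT2C HEK293 cells seeded on poly-D-lysine plates (6 × 10⁴ cells/well). Next day loaded with Fluo-4/AM for 1 h at 37 °C in HBSS/20 mM HEPES/1 mM CaCl₂/1 mM MgCl₂/2.5 mM probenecid, pH 7.4. Fluorescence (485 ex/525 em) recorded before and up to 90 s after agonist. Response relative to 5-HT on the same plate. Duplicate, at least three times.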
For orientation: Calcium flux is commonly read through the fluorescence of an indicator in the cells.

In experiment [5] the test system is Mus musculus. The experiment can be described thus: Procognitive effect in C57BI/6J mouse assessed as time spent in familiar arm at 0.43 mg/kg, po administered 30 mins prior to acquisition trial measured after 24 hrs in presence of SB242084. It counts as functional. In outline: (§1)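 Male C57Bl/6J mice aged 8 weeks, two-trial place recognition Y-maze. 3 min acquisition with two arms open; 24 h ITI; 3 min retention with all three arms open. Drug given po 30 min before acquisition, vehicle 10% HP-βCD. SB242084 2.1 mg/kg co-administered where stated; doses as free base. Readouts are % distance, arm entries and time in each arm. Familiar arms pooled; one-way ANOVA.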

Experiment [6] deals with Mus musculus. The experiment can be described thus: Procognitive effect in C57Bl/6J mouse assessed as distance traveled in the familiar arm at 0.43 mg/kg, po administered 30 mins prior to acquisition trial measured after 24 hrs in presence of SB242084 (reference value: 31.5 +/- 2.9%). It counts as functional. A digest of the protocol:
as §1

Experiment [7] concerns Mus musculus. The experiment can be described thus: Procognitive effect in C57Bl/6J mouse assessed as time spent in familiar arm at 0.43 mg/kg, po administered 30 mins prior to acquisition trial measured after 24 hrs by Y-maze test. The experiment is classed as functional. A digest of the protocol:
as §1

The subject of experiment [8] is Mus musculus. The experiment can be described thus: Procognitive effect in C57Bl/6J mouse assessed as number of familiar arm entry at 0.43 mg/kg, po administered 30 mins prior to acquisition trial measured after 24 hrs by Y-maze test. It counts as functional. A digest of the protocol: as §1
The test system of experiment [9] is Mus musculus. The experiment can be described thus: Procognitive effect in C57Bl/6J mouse assessed as distance traveled in the familiar arm at 0.43 mg/kg, po administered 30 mins prior to acquisition trial measured after 24 hrs by Y-maze test (Rvb =31.5 +/- 2.9%). The experiment is classed as functional. In outline:
as §1

Experiment [10] addresses T3, 5-hydroxytryptamine receptor 2C (Rattus norvegicus) (UniProt P08909).
T3 sequence (whole entry): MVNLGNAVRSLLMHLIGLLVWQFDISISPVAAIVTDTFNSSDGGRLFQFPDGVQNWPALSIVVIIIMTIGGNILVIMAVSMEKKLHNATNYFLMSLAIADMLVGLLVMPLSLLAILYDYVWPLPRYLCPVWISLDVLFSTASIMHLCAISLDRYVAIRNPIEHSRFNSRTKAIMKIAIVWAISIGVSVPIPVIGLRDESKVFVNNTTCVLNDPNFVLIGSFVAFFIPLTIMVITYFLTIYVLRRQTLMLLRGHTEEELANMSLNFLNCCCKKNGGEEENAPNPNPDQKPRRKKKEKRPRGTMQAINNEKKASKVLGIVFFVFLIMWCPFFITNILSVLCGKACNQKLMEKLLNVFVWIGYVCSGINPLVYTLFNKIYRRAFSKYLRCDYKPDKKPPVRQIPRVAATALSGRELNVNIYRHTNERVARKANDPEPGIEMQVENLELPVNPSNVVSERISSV
The experiment can be described thus: Displacement of [125I]-N-(p-I-Bn)-THAZ from 5HT2C receptor in Sprague-Dawley rat cortical membrane at 100 uM after 40 mins by autoradiography.

In experiment [11] the target is T3, 5-hydroxytryptamine receptor 2C (Rattus norvegicus). The experiment can be described thus: Displacement of [125I]-N-(p-I-Bn)-THAZ from 5HT2C receptor in rat hippocampal membrane after 1 hr by scintillation counting analysis. To be noted: Hippocampus. It counts as cell membranes. (In a radioligand displacement assay an active substance lowers the binding of a labelled ligand.)

The target in experiment [12] is T2, 5-hydroxytryptamine receptor 2A. Nature of the experiment: biochemical. It counts as cell-based, tsA201. To be noted: read-out: Ki.
Experiment [13] has the same target. The experiment can be described thus: Agonist activity at human 5HT2A receptor expressed in HEK293 cells assessed as accumulation of IP1 incubated for 1 hr at 37 degC followed by 15 mins at RT by TR-FRET assay. It counts as functional, cell-based.
In experiment [14] the target is T4, 5-hydroxytryptamine receptor 2C (Homo sapiens, UniProt P28335).
T4 sequence (P28335 whole entry): T1 sequence (whole entry)
The experiment can be described thus: Agonist activity at human 5HT2C receptor expressed in HEK293 cells assessed as accumulation of IP1 incubated for 1 hr at 37 degC followed by 15 mins at RT by TR-FRET assay. The experiment is classed as functional, cell-based.

In experiment [15] the target is T2, 5-hydroxytryptamine receptor 2A. The experiment can be described thus: Agonist activity at human 5HT2A receptor expressed in HEK293 cells assessed as induction of intracellular calcium release measured for 90 secs by fluorescence assay. The experiment is classed as functional, cell-based. To be noted: read-out: EC50.

Active and inactive are the calls of the source. No cut-off for these calls is given here.
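Throughout, for Ki: radioligand displacement of [3H]ketanserin on membranes of tsA201 cells expressing the receptor, incubated 1 hr, bound radioactivity read by scintillation counting.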

T2 sequence (P28223 whole entry): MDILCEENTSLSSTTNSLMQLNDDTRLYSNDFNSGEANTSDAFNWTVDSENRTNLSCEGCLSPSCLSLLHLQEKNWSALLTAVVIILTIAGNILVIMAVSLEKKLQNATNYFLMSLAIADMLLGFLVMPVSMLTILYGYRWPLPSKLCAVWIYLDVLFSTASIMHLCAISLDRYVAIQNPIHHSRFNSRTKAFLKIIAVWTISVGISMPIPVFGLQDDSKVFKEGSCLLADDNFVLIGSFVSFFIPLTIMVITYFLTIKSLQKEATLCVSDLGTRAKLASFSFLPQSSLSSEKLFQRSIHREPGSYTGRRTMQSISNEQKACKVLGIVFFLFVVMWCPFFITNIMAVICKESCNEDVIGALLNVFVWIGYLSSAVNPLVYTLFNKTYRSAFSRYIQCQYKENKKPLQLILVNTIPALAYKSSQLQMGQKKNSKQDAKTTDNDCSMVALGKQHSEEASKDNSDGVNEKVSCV

Regarding `O=c1c2c(on1Cc1ccccc1)CCNCC2`, the Ratio EC50 in the experiment filed under Homo sapiens was 20; in [1] it was 2; in experiment [2] it was 2. The Emax amounted to 95% in experiment [3] and 90% in [4]. The Activity in the experiment with Mus musculus [5] came to 31.7%; in the experiment on Mus musculus [6] it was 32.6%; in the experiment with Mus musculus [7], 30.6%; with Mus musculus [8], 30.8%; in the experiment on Mus musculus [9], 29.8%. Further, in [10], the result was Active. Also, the outcome in experiment [11] was inactive. Further, in experiment [12], the Ki was found to be 8800 nM. In addition, the concentration for a half-maximal effect (EC50) in experiment [13] came to 2400 nM; in experiment [14], 1700 nM; in [15] it was 550 nM.
